Consider three compounds from publication PMC9950857 (RSC Advances, 2023).

In assay [1] the target is T1, pancreatic lipase (Sus scrofa, UniProt P00591).
T1 sequence (P00591 1-450): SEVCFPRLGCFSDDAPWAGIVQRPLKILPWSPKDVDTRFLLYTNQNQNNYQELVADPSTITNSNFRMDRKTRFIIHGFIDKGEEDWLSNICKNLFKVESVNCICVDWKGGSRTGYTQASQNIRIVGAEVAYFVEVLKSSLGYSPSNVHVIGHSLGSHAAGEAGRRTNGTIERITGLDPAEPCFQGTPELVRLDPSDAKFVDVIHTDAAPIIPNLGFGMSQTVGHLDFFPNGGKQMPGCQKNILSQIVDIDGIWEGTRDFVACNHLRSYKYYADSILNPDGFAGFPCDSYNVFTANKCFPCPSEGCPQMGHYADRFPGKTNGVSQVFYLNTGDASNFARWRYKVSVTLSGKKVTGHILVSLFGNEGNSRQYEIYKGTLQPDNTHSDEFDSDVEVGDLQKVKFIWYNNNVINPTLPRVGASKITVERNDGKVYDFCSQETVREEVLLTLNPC
Put plainly: Fourier-transform infrared spectroscopy of lipase secondary structure. The following applies: ratio of lipase to HYP increased from 1 : 0 to 1 : 4, FT-IR, 298 K. In outline:
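FT-IR at 298 K: 128 scans at 4 cm⁻¹ resolution. Lipase at 2.0×10^-4 M, alone or with test compound at different ratios. Background, protein and compound spectra subtracted; samples scanned over 1700–1500 cm⁻¹. Amide bands analysed by peak fitting.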

Assay [2] addresses T1, pancreatic lipase. As to the kind of experiment: Enzymatic assay of lipase activity. It counts as biochemical. Particulars: for inhibition type: Lineweaver–Burk plots, 310 K, 405 nm, pNPC 2.0–3.6 × 10^−3 M.
The target in assay [3] is T1, pancreatic lipase. Put plainly: Synchronous fluorescence spectroscopy. The assay is classed as binding. Particulars: HYP 4.2 × 10^−5 M, 298 K.
For assay [4], the target named is T1, pancreatic lipase. As to the kind of experiment: Fluorescence titration. The assay is classed as binding. Particulars: for ΔG: from fluorescence data; for Kd: K a (binding constant). The procedure, abridged: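 Lipase held at 6.0×10^-6 M final with 0 to 4.2×10^-5 M final test compound, in 5.0×10^-2 M Tris–HCl pH 7.4. Spectra recorded at 277, 298 and 310 K: excitation 280 nm, emission 300–500 nm, slits 5 nm. Intensities corrected for inner-filter effect.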

In assay [5] the target is T1, pancreatic lipase. As to the kind of experiment: Time-resolved fluorescence measurements. It counts as binding. The following applies: fluorescence titration and time-resolved fluorescence. In outline:
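Fluorescence lifetimes of free lipase and of the lipase–test compound complex at 298 K. Excitation 280 nm, emission 345 nm. Decays analysed by tail fitting, with fits judged by χ². Average lifetime calculated as Σαiτi.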

Assay [6] deals with T1, pancreatic lipase. Put plainly: ITC analysis of HYP titrated into lipase. The assay is classed as binding. The procedure, abridged:
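Calorimetric titration: 1.0×10^-4 M lipase in the cell, containing 1% ethanol, titrated with 1.0×10^-3 M test compound. Injections at 180 s intervals, stirring at 250 rpm; other solutions degassed. First injection discarded. Integrated heats corrected for dilution and fitted against molar ratio. ΔG from −RT lnKa; ΔS from ΔG = ΔH − TΔS.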
In general terms: In ITC the heat of successive injections is recorded.

Assay [7] deals with T1, pancreatic lipase. The following applies: cited from earlier work.
For the next assay, the system named is lipase. Particulars: cited from earlier work.
Setting [8] is: from fluorescence data at 277, 298, 310 K.

Marks after values point to notes of the source that are not given here.

The IC50 is the concentration that gives 50% inhibition. Read a high IC50 as weaker potency. The term Kd denotes the equilibrium constant for the complex coming apart. Read a low Kd as tighter binding. For `O=c1c(O[C@@H]2O[C@H](CO)[C@H](O)[C@H](O)[C@H]2O)c(-c2ccc(O)c(O)c2)oc2cc(O)cc(O)c12` [HYP, quercetin-3-O-β-D-galactoside], on pancreatic lipase [1], the “decrease of α-helix in lipase” value is given as 1.6%. At pancreatic lipase [2], the IC50 is 1920 µM and the inhibition type result was “non-competitive inhibitor”. Also, the “decrease of Tyr residue fluorescence intensity” value at pancreatic lipase [3] (Δλ = 15 nm) came out at 65.86%. The “decrease of Trp residue's fluorescence intensity” value at pancreatic lipase [3] (Δλ = 60 nm) was found to be 73.65%. At pancreatic lipase [4] (277 K), the “K SV (Stern–Volmer quenching constant)” value is listed as 7.113 ± 0.029^a × 10^4 M^−1, the KSV is on record as 7.113 ± 0.029 × 10^4 M^−1, the “n (Hill coefficient)” value is recorded as 1.379 and the ΔG is -8.32 kcal/mol. Moreover, binding on pancreatic lipase [4] (277 K) was put at a Kd of 0.283 µM. At pancreatic lipase [4] (298 K), the “K SV (Stern–Volmer quenching constant)” value was 6.826 ± 0.010^b × 10^4 M^−1, the “n (Hill coefficient)” value amounted to 1.337, the ΔG is -8.489 kcal/mol and the Kd is 0.526 µM. On pancreatic lipase [4] (310 K), the “K SV (Stern–Volmer quenching constant)” value was 6.247 ± 0.060^b × 10^4 M^−1, the KSV is recorded as 6.247 ± 0.060 × 10^4 M^−1, the binding constant was determined as 1.048e+06 M⁻¹ and the “n (Hill coefficient)” value was determined as 1.286. In addition, at pancreatic lipase [4] (310 K), the ΔG is -8.587 kcal/mol and the Kd is 0.954 µM. Also, the n values entry on pancreatic lipase [4] (at different temperatures (277, 298, 310 K)) is recorded as “greater than 1”. At pancreatic lipase [4] (setting [8]), this compound came in with a ΔH of -6.085 kcal/mol and a ΔS of 33.77 J mol^−1 K^−1. Besides, the quenching mechanism result on pancreatic lipase [5] is “static quenching”. The compound further showed a Kd on pancreatic lipase [6] of 6.35 µM. Besides, at pancreatic lipase [6] (ITC), the ΔG was -7.091 kcal/mol, the ΔH is -5.569 kcal/mol and the ΔS stood at 21.36 J mol^−1 K^−1.

In the case of `CCCCCCCCCCC[C@@H](C[C@@H]1OC(=O)[C@H]1CCCCCC)OC(=O)[C@H](CC(C)C)NC=O` [orlistat, reference compound], on pancreatic lipase [2], the inhibition type result is listed as “competitive inhibition”. The reversibility of inhibition entry on pancreatic lipase [7] was “irreversible inhibition”.

In the case of `C[C@@H]1O[C@@H](Oc2c(-c3ccc(O)c(O)c3)oc3cc(O)cc(O)c3c2=O)[C@H](O)[C@H](O)[C@H]1O` [quercetin 3-rhamnoside], in the assay on lipase, the lipase inhibition entry was “effective in lipase inhibition”.
